Drawing on ChEMBL document CHEMBL1152560, “Substituted 2-arylbenzothiazoles as kinase inhibitors: hit-to-lead optimization” (Bioorg Med Chem, 2009), this text covers residual activity and IC50 for 3 compounds.

Assay [1] deals with T1, Serine/threonine-protein kinase 17A (Homo sapiens) (UniProt Q9UEE5).
T1 sequence (whole entry): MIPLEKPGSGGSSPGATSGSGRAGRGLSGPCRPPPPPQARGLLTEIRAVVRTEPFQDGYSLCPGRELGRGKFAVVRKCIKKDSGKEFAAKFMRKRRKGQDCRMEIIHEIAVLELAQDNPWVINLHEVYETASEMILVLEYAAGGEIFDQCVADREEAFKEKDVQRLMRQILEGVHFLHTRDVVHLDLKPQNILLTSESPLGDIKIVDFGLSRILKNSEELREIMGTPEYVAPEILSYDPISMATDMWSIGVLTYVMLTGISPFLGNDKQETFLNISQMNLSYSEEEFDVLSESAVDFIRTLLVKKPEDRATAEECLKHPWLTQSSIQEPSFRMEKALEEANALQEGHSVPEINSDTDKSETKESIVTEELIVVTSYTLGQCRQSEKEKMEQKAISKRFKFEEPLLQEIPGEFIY
Description: Residual activity of STK17A at 10 uM by microplate scintillation counting.

The target in another assay is Aurora kinase B (Homo sapiens, UniProt Q96GD4). Description: Inhibition of Aurora-B by microplate scintillation counting. Summed up: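 Substrates: tetra(LRRWSLG) for Aurora A/B; poly(Ala,Glu,Lys,Tyr)6:2:5:1 for PDGFRβ; poly(Glu,Tyr)4:1 for TIE2 and VEGFR2. Stopped with 2% H3PO4.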
The target of assay [2] is T2, Serine/threonine-protein kinase D2 (Homo sapiens) (UniProt Q9BZL6).
T2 sequence (whole entry): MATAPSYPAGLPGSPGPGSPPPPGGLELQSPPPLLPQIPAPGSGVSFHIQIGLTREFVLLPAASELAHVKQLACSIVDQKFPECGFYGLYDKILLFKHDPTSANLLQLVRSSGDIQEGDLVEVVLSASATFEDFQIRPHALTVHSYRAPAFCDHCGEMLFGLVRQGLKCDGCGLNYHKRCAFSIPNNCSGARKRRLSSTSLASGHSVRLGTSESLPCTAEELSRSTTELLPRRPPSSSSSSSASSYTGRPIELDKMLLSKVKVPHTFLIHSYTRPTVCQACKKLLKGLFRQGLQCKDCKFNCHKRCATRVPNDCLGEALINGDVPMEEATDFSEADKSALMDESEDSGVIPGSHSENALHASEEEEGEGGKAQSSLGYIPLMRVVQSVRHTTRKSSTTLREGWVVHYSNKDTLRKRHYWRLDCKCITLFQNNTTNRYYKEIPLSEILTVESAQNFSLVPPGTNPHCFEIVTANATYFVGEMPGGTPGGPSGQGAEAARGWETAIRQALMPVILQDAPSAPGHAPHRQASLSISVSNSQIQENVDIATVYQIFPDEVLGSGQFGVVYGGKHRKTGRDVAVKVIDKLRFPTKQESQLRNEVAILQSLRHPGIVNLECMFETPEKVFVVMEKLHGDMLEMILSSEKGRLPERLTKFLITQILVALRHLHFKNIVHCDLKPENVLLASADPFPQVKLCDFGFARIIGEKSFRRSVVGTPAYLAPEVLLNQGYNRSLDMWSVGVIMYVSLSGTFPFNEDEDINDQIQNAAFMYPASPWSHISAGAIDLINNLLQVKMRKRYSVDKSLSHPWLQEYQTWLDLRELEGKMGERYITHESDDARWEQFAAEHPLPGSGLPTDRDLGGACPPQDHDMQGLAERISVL
Description: Residual activity of PRKD2 at 10 uM by microplate scintillation counting.

In assay [3] the target is Ephrin type-A receptor 2 (Homo sapiens) (UniProt P29317). Kind of assay: Residual activity of EPHA2 at 0.1 uM by microplate scintillation counting.
Assay [4] deals with T3, Tyrosine-protein kinase receptor TYRO3 (Homo sapiens) (UniProt Q06418).
T3 sequence (whole entry): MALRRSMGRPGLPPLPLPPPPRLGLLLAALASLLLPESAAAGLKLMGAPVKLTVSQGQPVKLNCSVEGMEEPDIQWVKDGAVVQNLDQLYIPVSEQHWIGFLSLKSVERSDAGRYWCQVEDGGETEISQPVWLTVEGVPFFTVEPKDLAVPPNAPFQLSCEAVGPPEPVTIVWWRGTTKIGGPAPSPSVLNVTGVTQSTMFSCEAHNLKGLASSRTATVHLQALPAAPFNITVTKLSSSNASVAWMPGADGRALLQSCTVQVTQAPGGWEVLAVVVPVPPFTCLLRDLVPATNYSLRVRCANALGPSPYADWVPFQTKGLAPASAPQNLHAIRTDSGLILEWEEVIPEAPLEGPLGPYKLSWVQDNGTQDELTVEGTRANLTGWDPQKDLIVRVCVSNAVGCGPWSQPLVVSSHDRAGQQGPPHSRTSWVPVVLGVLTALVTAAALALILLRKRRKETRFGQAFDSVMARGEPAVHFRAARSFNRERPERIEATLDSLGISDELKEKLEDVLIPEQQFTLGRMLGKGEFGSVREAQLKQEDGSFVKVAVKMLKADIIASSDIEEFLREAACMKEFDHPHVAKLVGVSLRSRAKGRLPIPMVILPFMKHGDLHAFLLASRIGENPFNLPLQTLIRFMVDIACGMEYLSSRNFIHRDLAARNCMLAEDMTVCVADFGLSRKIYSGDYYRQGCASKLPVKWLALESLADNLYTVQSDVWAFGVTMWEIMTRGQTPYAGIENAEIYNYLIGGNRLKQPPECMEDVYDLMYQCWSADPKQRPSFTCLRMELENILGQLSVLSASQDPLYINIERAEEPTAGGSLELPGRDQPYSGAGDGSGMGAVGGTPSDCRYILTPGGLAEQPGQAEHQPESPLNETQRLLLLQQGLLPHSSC
Description: Residual activity of TYRO3 at 1 uM by microplate scintillation counting.

Assay [5] addresses T4, Serine/threonine-protein kinase Sgk2 (Homo sapiens) (UniProt Q9HBY8).
T4 sequence (whole entry): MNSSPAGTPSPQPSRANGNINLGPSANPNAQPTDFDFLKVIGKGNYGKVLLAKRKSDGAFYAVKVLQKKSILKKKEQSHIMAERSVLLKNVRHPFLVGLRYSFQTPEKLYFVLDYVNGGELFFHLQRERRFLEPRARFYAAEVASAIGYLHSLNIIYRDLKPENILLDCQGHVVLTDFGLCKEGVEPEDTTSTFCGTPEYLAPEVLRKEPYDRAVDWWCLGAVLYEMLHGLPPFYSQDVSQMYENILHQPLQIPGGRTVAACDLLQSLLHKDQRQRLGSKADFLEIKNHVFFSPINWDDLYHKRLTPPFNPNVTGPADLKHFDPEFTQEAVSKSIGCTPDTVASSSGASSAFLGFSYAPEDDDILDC
Description: Residual activity of SGK2 at 0.1 uM by microplate scintillation counting.

For orientation: residual activity means the signal under treatment as a percentage of the control signal. As a reminder, the IC50 is the concentration at which inhibition is half-maximal. Low values mean greater potency, high ones weaker potency.

Ephrin type-A receptor 2 (Homo sapiens), sequence (P29317 whole entry): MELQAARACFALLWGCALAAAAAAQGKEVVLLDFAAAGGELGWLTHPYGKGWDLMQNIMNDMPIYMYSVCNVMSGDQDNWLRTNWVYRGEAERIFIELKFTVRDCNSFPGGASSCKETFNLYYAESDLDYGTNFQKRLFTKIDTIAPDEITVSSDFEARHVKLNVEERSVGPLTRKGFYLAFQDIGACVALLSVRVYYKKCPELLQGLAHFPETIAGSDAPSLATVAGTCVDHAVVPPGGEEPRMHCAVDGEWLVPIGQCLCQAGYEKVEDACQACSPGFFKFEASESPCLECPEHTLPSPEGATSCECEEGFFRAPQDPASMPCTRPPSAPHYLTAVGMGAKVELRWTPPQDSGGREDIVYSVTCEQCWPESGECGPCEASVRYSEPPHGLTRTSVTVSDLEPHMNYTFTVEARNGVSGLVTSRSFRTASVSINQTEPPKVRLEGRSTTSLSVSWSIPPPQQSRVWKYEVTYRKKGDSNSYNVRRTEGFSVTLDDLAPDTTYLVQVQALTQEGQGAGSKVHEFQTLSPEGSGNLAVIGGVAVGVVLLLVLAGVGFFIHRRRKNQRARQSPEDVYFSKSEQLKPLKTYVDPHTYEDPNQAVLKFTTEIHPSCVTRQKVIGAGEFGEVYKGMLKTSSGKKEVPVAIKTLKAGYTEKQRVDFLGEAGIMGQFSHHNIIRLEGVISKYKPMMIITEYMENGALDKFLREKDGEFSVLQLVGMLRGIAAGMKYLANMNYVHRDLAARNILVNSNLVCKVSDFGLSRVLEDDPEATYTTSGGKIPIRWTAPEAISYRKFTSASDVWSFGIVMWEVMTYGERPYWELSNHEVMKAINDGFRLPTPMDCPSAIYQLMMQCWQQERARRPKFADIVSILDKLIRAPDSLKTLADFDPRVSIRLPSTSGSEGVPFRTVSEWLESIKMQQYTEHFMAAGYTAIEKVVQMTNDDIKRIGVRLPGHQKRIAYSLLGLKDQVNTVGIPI
Aurora kinase B, sequence (Q96GD4 whole entry): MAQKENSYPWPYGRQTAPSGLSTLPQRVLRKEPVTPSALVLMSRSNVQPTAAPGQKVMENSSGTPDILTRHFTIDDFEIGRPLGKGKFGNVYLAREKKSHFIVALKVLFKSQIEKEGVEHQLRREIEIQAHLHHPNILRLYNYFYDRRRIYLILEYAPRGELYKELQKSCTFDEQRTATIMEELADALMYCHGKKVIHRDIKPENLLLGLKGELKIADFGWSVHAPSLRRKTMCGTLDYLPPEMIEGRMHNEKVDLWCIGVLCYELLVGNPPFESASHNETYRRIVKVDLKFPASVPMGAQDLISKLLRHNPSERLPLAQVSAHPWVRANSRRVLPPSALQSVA

In the case of `COc1cc2c(Oc3ccc(-c4nc5ccccc5s4)cc3)ncnc2cc1OCCCN1CCN(C)CC1`, the residual activity was 19% in assay [1]; 146% in assay [2]; 99% in assay [3]; 100% in assay [4]; 93% in assay [5]. Moreover, half-maximal inhibition against Aurora kinase B (IC50) required 63 nM.
`COc1cc2c(Oc3ccc(-c4nc5ccccc5s4)cc3)ncnc2cc1OCCCN1CCCC1`: the residual activity turned out to be 6% in assay [1]; 136% in assay [2]; 76% in assay [3]; 103% in assay [4]; 94% in assay [5]. The IC50 at Aurora kinase B was determined as 162 nM.
In the case of `COc1cc2c(Oc3ccc(-c4nc5ccccc5s4)cc3F)ncnc2cc1OCCCN1CCN(C)CC1`, the residual activity in assay [1] stood at 1%; in assay [2], 128%; in assay [3], 94%; in assay [4], 103%; in assay [5], 95%. Inhibition against Aurora kinase B was half-maximal at 130 nM (IC50).
